The values that follow come from PMC3529830 (Chemistry & biology, 2012).

The conditions of data set [1]: rat P. berghei model; ref Gantt et al., 1998; cited from earlier work.
The conditions of data set [2]: 5 consecutive days of treatment; ref Demo et al., 2007; cited from earlier work.
In data set [3] the test system is P. falciparum gametocytes. The data set is described as follows: P. falciparum gametocyte viability assay. As to conditions: 24 hr treatment. It counts as cell-based, Plasmodium falciparum.
Data set [4] in a line: Host toxicity in P. berghei infected mice during treatment. As to conditions: daily I.V. doses, scruffy coat, significant weight loss.
Data set [5] relates to P. falciparum proteasome. The data set is described as follows: Recovery of P. falciparum proteasome activity after inhibitor washout. It counts as cell-based, Plasmodium falciparum.
The test system of data set [6] is P. falciparum. The experiment in a line: P. falciparum replication assay. As to conditions: Plasmodium falciparum, read-out: EC50, parasite replication. It counts as cell-based.
Data set [7] deals with putative β5 subunit of P. falciparum proteasome (Plasmodium falciparum, UniProt Q8IJT1). The experiment in a line: Proteasome activity in intact inhibitor-treated trophozoites by MV151 labeling. It counts as cell-based. The procedure, abridged:
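P. falciparum culture at ~15% parasitemia; intact trophozoites exposed 1 hr to a range of inhibitor concentrations, then pelleted and washed 3× in fresh medium. Hypotonic lysis (50 mM Tris pH 7.4, 5 mM MgCl2, 1 mM DTT) on ice 1 hr. ≥2 μg lysate labeled with 2 μM MV151, 37°C 1 hr. Run on 12% SDS-PAGE, TAMRA fluorescence scan. Band intensity expressed as % of DMSO; curve fit to IC50; 3 independent experiments.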

Data set [8] relates to P. berghei. The data set is described as follows: P. berghei mouse model of malaria, parasitemia. It counts as in vivo, Plasmodium berghei in Balb/c mice. As to conditions: tolerated dose, I.V. daily for 3 consecutive days.
Data set [9] has as its system non-confluent human foreskin fibroblast (HFF) cells. The data set is described as follows: HFF cell toxicity assay. It counts as cell-based. As to conditions: read-out: EC50, host cell killing.
In data set [10] the test system is P. falciparum. As to conditions: 1 μM; ref Czesny et al., 2009; cited from earlier work.
In data set [11] the test system is A549 cells. As to conditions: 1 μM; ref Czesny et al., 2009; cited from earlier work.
The test system of data set [12] is NIH3T3 cells. As to conditions: 1 μM; ref Czesny et al., 2009; cited from earlier work.

As for `CC(=O)N[C@@H](CSC(=O)[C@]1([C@@H](O)C(C)C)NC(=O)[C@H](C)[C@@H]1O)C(=O)O` [lactacystin, Lactacystin], the host toxicity entry in [1] was “significant host toxicity”.
`CC(C)C[C@H](NC(=O)[C@H](CCc1ccccc1)NC(=O)CN1CCOCC1)C(=O)N[C@@H](Cc1ccccc1)C(=O)N[C@@H](CC(C)C)C(=O)[C@@]1(C)CO1` [carfilzomib, Carfilzomib]: in data set [2], the maximum tolerable dose is 2 mg/kg. Further, the activity against gametocytes entry in [3] is given as “effective towards gametocytes”. In addition, in data set [4], the “dose at which mice started to develop signs of compound toxicity” value was 1 mg/kg. In data set [5] (100 nM dose, activity determined 10 hr after washout), the “inhibitor exposure necessary to prevent recovery of proteasome activity” value is “at least 6 hr”. In data set [5] (1 μM, 1 hr treatment, 47 hrs after compound washout), the “recovery of proteasome activity after washout” value is “substantial recovery of proteasome activity”. The “time to recovery of proteasome activity after inhibitor removal” value in data set [5] (1 hr treatment of trophozoites, washout, depending on the dose) was no more than 24 h. In addition, the EC50 in data set [6] is 28.8 nM; in data set [9] it was 492 nM. In data set [7], this molecule returned an IC50 of 25 nM. Besides, in data set [8], the “effect on parasite burden” value is reported as “only a very minor effect on parasite burden at day 3”.
Regarding `CC[C@H](C)[C@H](NC(=O)[C@H]([C@@H](C)CC)N(C)C(C)=O)C(=O)N[C@H](C(=O)N[C@@H](CC(C)C)C(=O)[C@@]1(C)CO1)[C@@H](C)O` [epoxomicin], the “effect on P. falciparum replication” value in data set [10] was “completely blocking”. In addition, the decrease in viability in data set [11] and in data set [12] was 20% in each case.

A word on the EC50: it is the concentration giving half of the maximal effect. One may read the IC50 as the concentration at which inhibition is half-maximal.
